{"data": "Experimental data collected from several papers", "note": "Protocols differ between the studies behind these lines."}
{"Compound": "O=P1(C2CCCCC2)CCCCC1", "cell line": "SW-620", "observed": "cell growth or viability", "technique": "MTT", "time": "72 h", "IC50": "16.1 µM"}
{"Compound": "O=C(NO)c1ccc(Cn2cnc3c(Nc4cccc([N+](=O)[O-])c4)ncnc32)cc1", "cell line": "THP-1", "observed": "cell growth or viability", "technique": "MTT", "time": "72 h", "IC50": "0.53 µM"}
{"Compound": "Cc1noc(C)c1-c1cc(C(O)(c2ccccn2)c2ccccn2)c2nc(C3CC3)[nH]c2c1", "cell line": "MP46", "observed": "cell growth or viability", "technique": "ATP luminescence", "time": "72 h", "IC50": "0.0712 µM"}
{"Compound": "c1ccc(Oc2ccc(Nc3c4c(nc5ccccc35)CCC4)cc2)cc1", "cell line": "THP-1", "observed": "cell growth or viability", "time": "72 h", "IC50": "18.3 µM"}
{"Compound": "COc1ccc(Nc2ncnc3c2ncn3Cc2ccc(C(=O)NO)cc2)cc1", "cell line": "THP-1", "observed": "cell growth or viability", "technique": "MTT", "time": "72 h", "IC50": "0.42 µM"}
{"Compound": "N#Cc1ccc(-c2cc(CNc3cccc4cccnc34)on2)cc1", "cell line": "CAPAN-1", "observed": "cell growth or viability", "technique": "MTS", "time": "72 h", "IC50": "13.1 µM"}
{"Compound": "COC(=O)Nc1nc2ccc(C(=O)c3cccs3)cc2[nH]1", "cell line": "HepaRG", "observed": "reactive oxygen species", "action": "inhibitor", "time": "16 h", "IC50": "9.61 µM"}
{"Compound": "O=C(CSc1nc2ccccc2s1)N/N=C/c1ccc(OCC(=O)Nc2cccc(Br)c2)cc1", "cell line": "CAPAN-1", "observed": "cell growth or viability", "technique": "MTS", "time": "72 h", "IC50": "> 100 µM"}
{"Compound": "O=c1cc(OCc2cc(-c3ccccc3)no2)c2ccccc2o1", "cell line": "CAPAN-1", "observed": "cell growth or viability", "technique": "MTS", "time": "72 h", "IC50": "> 100 µM"}
{"Compound": "Cc1noc2c1-c1ccc(-c3cnn(C)c3)cc1C(c1ccc(Cl)cc1)=N[C@H]2CC(N)=O", "cell line": "MP46", "observed": "cell growth or viability", "technique": "ATP luminescence", "time": "72 h", "IC50": "0.248 µM"}
{"Compound": "COc1cc([C@@H]2c3cc4c(cc3[C@@H](O[C@@H]3O[C@@H]5CO[C@@H](C)O[C@H]5[C@H](O)[C@H]3O)[C@H]3COC(=O)[C@H]23)OCO4)cc(OC)c1O", "cell line": "CAPAN-1", "observed": "cell growth or viability", "technique": "MTS", "time": "72 h", "IC50": "0.24 µM"}
{"Compound": "N#Cc1ccc(-c2cc(COc3cc(C(F)(F)F)nc4ccccc34)on2)cc1", "cell line": "CAPAN-1", "observed": "cell growth or viability", "technique": "MTS", "time": "72 h", "IC50": "22.5 µM"}
{"Compound": "O=[N+]([O-])c1ccc(Sc2cccc[n+]2[O-])c2nonc12", "cell line": "MP46", "observed": "cell growth or viability", "technique": "ATP luminescence", "time": "72 h", "IC50": "2.79 µM"}
{"Compound": "C[C@H]1C[C@H]2[C@@H]3CCC4=CC(=O)C=C[C@]4(C)[C@H]3C(=O)C[C@]2(C)[C@@]1(O)C(=O)CO", "cell line": "HepaRG", "observed": "reactive oxygen species", "action": "inhibitor", "time": "16 h", "IC50": "5.27 µM"}
{"Compound": "FC(F)(F)c1ccc(-c2cc(CNc3cccc4cccnc34)on2)cc1", "cell line": "CAPAN-1", "observed": "cell growth or viability", "technique": "MTS", "time": "72 h", "IC50": "19.9 µM"}
{"Compound": "C/C=C1\\NC(=O)[C@H]2CSSCC/C=C/[C@H](CC(=O)N[C@H](C(C)C)C(=O)N2)OC(=O)[C@H](C(C)C)NC1=O", "cell line": "MP46", "observed": "cell growth or viability", "technique": "ATP luminescence", "time": "72 h", "IC50": "0.00127 µM"}
{"Compound": "O=c1cc(OCc2cc(-c3ccc(C(F)(F)F)cc3)no2)c2ccccc2o1", "cell line": "CAPAN-1", "observed": "cell growth or viability", "technique": "MTS", "time": "72 h", "IC50": "> 100 µM"}
{"Compound": "CC(=O)N1c2ccc(-c3ccc(C(=O)O)cc3)cc2[C@H](Nc2ccc(Cl)cc2)C[C@@H]1C", "cell line": "MP46", "observed": "cell growth or viability", "technique": "ATP luminescence", "time": "72 h", "IC50": "0.104 µM"}
{"Compound": "CC1(P2(=O)CCCCC2)CCCCC1", "cell line": "SW-620", "observed": "cell growth or viability", "technique": "MTT", "time": "72 h", "IC50": "> 100 µM"}
{"Compound": "O=C(CSc1nc2ccccc2s1)N/N=C/c1ccc(OCC(=O)Nc2ccc(Br)cc2)cc1", "cell line": "CAPAN-1", "observed": "cell growth or viability", "technique": "MTS", "time": "72 h", "IC50": "10.2 µM"}
{"Compound": "COc1ccc(-c2nc(N3CCOCC3)c3sc(CN(C)c4ncc(C(=O)NO)cn4)cc3n2)cn1", "cell line": "MP46", "observed": "cell growth or viability", "technique": "ATP luminescence", "time": "72 h", "IC50": "0.00928 µM"}
{"Compound": "N/C(=N\\O)c1ccc(-c2cc(CNc3cccc4cccnc34)on2)cc1", "cell line": "CAPAN-1", "observed": "cell growth or viability", "technique": "MTS", "time": "72 h", "IC50": "4.7 µM"}
{"Compound": "O=P1(c2ccccc2)CCCCC1", "cell line": "SW-620", "observed": "cell growth or viability", "technique": "MTT", "time": "72 h", "IC50": "> 100 µM"}
{"Compound": "O=c1cc(OCc2cc(-c3ccccn3)no2)c2ccccc2o1", "cell line": "CAPAN-1", "observed": "cell growth or viability", "technique": "MTS", "time": "72 h", "IC50": "> 100 µM"}
{"Compound": "Cc1cccc(C)c1NC(=O)CN1CCCC1=O", "cell line": "HepaRG", "observed": "reactive oxygen species", "action": "inhibitor", "time": "16 h", "IC50": "5.93 µM"}
{"Compound": "Cc1cc2c(C(=O)O)cccc2n1-c1nc2c(c(NCc3ccccc3)n1)CCCN2", "cell line": "SW-620", "observed": "cell growth or viability", "time": "72 h", "IC50": "2.1 µM"}
{"Compound": "CCOc1ccc(Nc2c3c(nc4ccccc24)CCC3)cc1", "cell line": "THP-1", "observed": "cell growth or viability", "time": "72 h", "IC50": "18.6 µM"}
{"Compound": "O=C(NO)c1ccc(Cn2cnc3c(Nc4ccc(Br)cc4F)ncnc32)cc1", "cell line": "THP-1", "observed": "cell growth or viability", "technique": "MTT", "time": "72 h", "IC50": "0.93 µM"}
{"Compound": "Cc1[nH]c2ccccc2c1CCNCc1ccc(/C=C/C(=O)NO)cc1", "cell line": "MP46", "observed": "cell growth or viability", "technique": "ATP luminescence", "time": "72 h", "IC50": "0.0277 µM"}
{"Compound": "FC(F)(F)c1cc(OCc2cc(-c3ccccn3)no2)c2ccccc2n1", "cell line": "CAPAN-1", "observed": "cell growth or viability", "technique": "MTS", "time": "72 h", "IC50": "> 100 µM"}
{"Compound": "COc1ccc(Nc2ncnc3c2ncn3Cc2ccc(C(=O)Nc3ccccc3N)cc2)cc1", "cell line": "THP-1", "observed": "cell growth or viability", "technique": "MTT", "time": "72 h", "IC50": "0.93 µM"}
